Data set [1] concerns Striatum. The data set can be described thus: Drug uptake in kainic acid-lesioned Sprague-Dawley rat striatum assessed as standardized uptake value. Type of data set: ADME, tissue-based. As to conditions: in vivo. The procedure, abridged: (§1)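 Dynamic small-animal PET of [18F]-labelled ligand in neuroinflammatory rats (n = 4). Striatal time-activity curves are expressed as SUV = (radioactivity per cm3 tissue / injected radioactivity) × g body weight, as mean ± SD.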

For data set [2], the system named is Striatum. Kind of data set: Drug uptake in non-lesioned Sprague-Dawley rat striatum assessed as standardized uptake value. Format: ADME, tissue-based. The settings on record: in vivo. The procedure, abridged: as §1
Data set [3] relates to Striatum. Kind of data set: Ratio of drug uptake in kainic acid-lesioned to non-lesioned Sprague-Dawley rat striatum after 10 to 20 mins. Type of data set: ADME, tissue-based. The settings on record: in vivo. The procedure, abridged:
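From small-animal PET time-activity curves in neuroinflammatory rats (n = 4), the radioactivity in the lesioned striatum is divided by that in the non-lesioned striatum over the scan, and the maximum ratio is taken.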

Data set [4] has as its target T1, Translocator protein (Rattus norvegicus, UniProt P16257). Kind of data set: Displacement of [11C]PK11195 from PBR receptor in rat brain membrane. Type of data set: cell membranes.
The nature of data set [5]: Displacement of [11C]flumazenil from CBR receptor in rat brain membrane. Format: cell membranes. The procedure, abridged: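 Competition against [11C]flumazenil binding in rat brain homogenate; Ki derived; mean ± SD from duplicate homogenates.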
For orientation: Displacement assays read how much labelled ligand stays bound in the presence of the test substance.

Data set [6] can be described thus: Distribution coefficient, log D in octanol/phosphate buffer at pH 7.4 by shaking flask method. Type of data set: physicochemical.
The target of data set [7] is T1, Translocator protein. Kind of data set: Displacement of [11C]DAA1106 from PBR receptor in rat brain membrane. Format: cell membranes.

T1 sequence (P16257 whole entry, looked up): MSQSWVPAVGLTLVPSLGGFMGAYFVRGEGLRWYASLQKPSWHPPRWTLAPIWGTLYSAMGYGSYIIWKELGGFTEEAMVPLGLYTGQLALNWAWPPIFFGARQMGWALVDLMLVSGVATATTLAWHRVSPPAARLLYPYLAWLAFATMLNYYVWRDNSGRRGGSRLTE

Regarding `CN(Cc1ccccc1)C(=O)Cn1c(=O)n(CC[18F])c2cnc(-c3ccccc3)nc21`, the SUV is reported as 1.6 in data set [1] and 0.9 in data set [2]. In addition, the Ratio in data set [3] is listed as 2.5.
Regarding `COc1ccc(OCC[18F])c(CN(C(C)=O)c2cc(F)ccc2Oc2ccccc2)c1`, the SUV is on record as 1.5 in data set [1] and 1.3 in data set [2].
Regarding `CN(Cc1ccccc1)C(=O)Cn1c(=O)n(CCF)c2cnc(-c3ccccc3)nc21`, the Ki – broadly, a measure of affinity in units of concentration, obtained from inhibition or displacement – in data set [4] amounted to 1.34 nM; in data set [5], 8400 nM. The logD (in general, the decadic logarithm of the distribution of all forms, ionised or not, between an organic phase and buffer at a given pH) in data set [6] came to 3.2.
Take `COc1ccc(OCCF)c(CN(C(C)=O)c2cc(F)ccc2Oc2ccccc2)c1`: the Ki was 0.08 nM in data set [7] and greater than 1000 nM in data set [5]. The same compound yielded a logD in data set [6] of 3.8.
As to `CCN(Cc1ccccc1)C(=O)Cn1c(=O)n(C)c2cnc(-c3ccccc3)nc21`, the Ki in data set [4] is 0.2 nM; in data set [5], greater than 8400 nM. The compound further registered a logD in data set [6] of 3.3.
Compound `CCC(C)N(C)C(=O)c1cc2ccccc2c(-c2ccccc2Cl)n1` (stereo not given) [PK-11195] yielded a Ki in data set [5] greater than 8400 nM. The compound further registered a logD in data set [6] of 3.7.
As to `Cn1c(=O)n(CC(=O)N(CCF)Cc2ccccc2)c2nc(-c3ccccc3)ncc21`, the inhibition constant (Ki) was 0.51 nM in data set [4] and greater than 8400 nM in data set [5]. Moreover, the logD in data set [6] stood at 3.1.
As to `CCN(Cc1ccccc1)C(=O)Cn1c(=O)n(CC[18F])c2cnc(-c3ccccc3)nc21`, the SUV in data set [1] was found to be 1.2; in data set [2], 0.8. The Ratio in data set [3] is 2.5.
In the case of `CCN(Cc1ccccc1)C(=O)Cn1c(=O)n(CCF)c2cnc(-c3ccccc3)nc21`, the results for the inhibition constant Ki in data set [4] and in data set [5] were 0.49 nM and greater than 8400 nM, respectively. For the same compound, the log distribution coefficient (logD) in data set [6] was found to be 3.6.

Source of the values: ChEMBL document CHEMBL1153915, “[18F]FEAC and [18F]FEDAC: Two novel positron emission tomography ligands for peripheral-type benzodiazepine receptor in the brain” (Bioorg Med Chem Lett, 2009).
